These results are taken from the array DNA melting data of Ke et al. (doi:10.1101/2024.01.08.574731).

The nature of data set [1]: melting temperature; fluorescence melt of hairpins on a sequencing array, two-state fit, raised by 9.35 °C to match UV melts. The conditions noted are these: sodium 0.088 M. An outline of the steps: (§1)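 Library hairpins on a sequenced MiSeq flow cell carried annealed Cy3 and quencher oligos, and their Cy3 fluorescence was imaged in 50 mM Na-HEPES pH 8.0 with 25 mM NaCl, in 2.5 °C steps up to 60 °C. Signals were normalised to Cy3 before quenching and to control constructs. Melting temperature and folding enthalpy were obtained from bootstrapped two-state fits, combined by inverse-variance weighting across four replicates, and the fitted temperatures were then raised by 9.35 °C to match UV melts.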

Data set [2] is described as follows: folding enthalpy; higher = less favourable; fluorescence melt of hairpins on a sequencing array, two-state fit. The conditions noted are these: sodium 0.088 M. An outline of the steps: as §1

On to GTAAGTCGAAAGACATAC (((.(((....))).))), for which the Tm in data set [1] is 38.7 °C. Further, in data set [2], the folding enthalpy was -21.5 kcal/mol.

For GAAGTTGGAAACAACTCC (.(((((....))))).), the Tm in data set [1] was determined as 34.1 °C. The folding enthalpy in data set [2] is -19.2 kcal/mol.

Turning to GTCGTAGGAAACTATGAC (((.(((....))).))), the Tm in data set [1] turned out to be 45.2 °C. Further, in data set [2], the folding enthalpy was -35.4 kcal/mol.

With GCGTGGCGAAAGCGCCGC (((..((....))..))), the Tm in data set [1] stood at 56.2 °C. In data set [2], the folding enthalpy is -19.1 kcal/mol.

Regarding GATCATCTGGATGATC ((((((....)))))), in data set [1], the Tm stood at 53 °C. In data set [2], the folding enthalpy is -44.9 kcal/mol.

GATTTTGAAAAAAATC ((((((....)))))): the Tm in data set [1] turned out to be 40.7 °C. Also, the folding enthalpy in data set [2] is -23.7 kcal/mol.

Take GTCGTTGCGAAAGCAGAC (((..(((....)))))): the Tm in data set [1] came out at 49.2 °C. For the same sequence, the folding enthalpy in data set [2] was -21.1 kcal/mol.

Turning to GCGGTGCGAAAGCGCTGC ((.(.((....)).).)), the Tm in data set [1] is 66.9 °C. The folding enthalpy in data set [2] was -21.6 kcal/mol.

As to GGTACCGAAAGGTTGACC ((((((....)))..))), the Tm in data set [1] is 36 °C. Further, the folding enthalpy in data set [2] was -16.9 kcal/mol.

Consider GCGATGCGAAAGCCGCGC (((..((....))..))), for which, in data set [1], the Tm was determined as 64.7 °C. Also, in data set [2], the folding enthalpy was -27.7 kcal/mol.

As for GATCCAGACGTGGATC ((((((....)))))), the Tm in data set [1] is 53.2 °C. Moreover, the folding enthalpy in data set [2] is -45.1 kcal/mol.

For GATCCACGTTGGATC ((((((...)))))), the Tm in data set [1] turned out to be 50.6 °C. The folding enthalpy in data set [2] was -29.7 kcal/mol.

For GCCTTGCGAAAGCGAAGC ((.(.((....)).).)), the Tm in data set [1] was 45 °C. Besides, the folding enthalpy in data set [2] is -8.01 kcal/mol.

Take GGCCCTGGAAACAAGGCC ((((.((....)).)))): the Tm in data set [1] came to 48.3 °C. For the same sequence, the folding enthalpy in data set [2] is -36.7 kcal/mol.

For the sequence GTCCCACCGAAAGGTGAC (((..(((....)))))), the Tm in data set [1] was 27 °C. In addition, the folding enthalpy in data set [2] was -8.32 kcal/mol.

On to GATCTAAGTTAGATC ((((((...)))))), for which the Tm in data set [1] worked out at 37.3 °C. For the same sequence, the folding enthalpy in data set [2] was -29.9 kcal/mol.

For the sequence GAGTAGACGAAAGTCCTC (((..(((....)))))), in data set [1], the Tm worked out at 32.8 °C. Besides, the folding enthalpy in data set [2] was -14.1 kcal/mol.

Turning to GACGCTCCGAAAGGAGTC (((..(((....)))))), the Tm in data set [1] turned out to be 34.5 °C. Besides, in data set [2], the folding enthalpy is -9.32 kcal/mol.

Regarding GGGCGTGGAAACATGCCC ((((.((....)).)))), in data set [1], the Tm turned out to be 63.1 °C. In addition, the folding enthalpy in data set [2] is -42.9 kcal/mol.

On to GACGGTGCGAAAGCAGTC (((..(((....)))))), for which the Tm in data set [1] was determined as 39.9 °C. Further, the folding enthalpy in data set [2] was -16.9 kcal/mol.

As for GACCCCGAAAGGGGTGTC ((((((....)))..))), the Tm in data set [1] was 60.6 °C. Besides, in data set [2], the folding enthalpy was -9.59 kcal/mol.

For the sequence GACTAGGGAAACCTAGTC (((((((....))))))), the Tm in data set [1] came out at 56.9 °C. In addition, in data set [2], the folding enthalpy is -42.5 kcal/mol.

With GACGTAGGAAACTACGTC (((((((....))))))), in data set [1], the Tm worked out at 63.3 °C. Further, the folding enthalpy in data set [2] was -44 kcal/mol.

On to GATAGCGAAAGCTCGATC ((((((....)))..))), for which the Tm in data set [1] is 24.8 °C. In addition, the folding enthalpy in data set [2] is -10.1 kcal/mol.

As to GACCTTGGAAACAAGGTC (((((((....))))))), in data set [1], the Tm was 63 °C. Also, the folding enthalpy in data set [2] is -40.6 kcal/mol.

CGCGGACGATCCGCG ((((((...)))))): in data set [1], the Tm amounted to 63.2 °C. Besides, in data set [2], the folding enthalpy is -35.3 kcal/mol.

Turning to GCCAGGCGAAAGCGGGGC (((..((....))..))), the Tm in data set [1] was 63.2 °C. Also, the folding enthalpy in data set [2] was -23.9 kcal/mol.

Take GCATCCGAAAGGAGTGC ((((((....))).))): the Tm in data set [1] was 51.2 °C. Further, the folding enthalpy in data set [2] was -22.5 kcal/mol.

As to GCAAAGAAATTTGC (((((....))))), the Tm in data set [1] was 38.9 °C. Moreover, the folding enthalpy in data set [2] was -19.4 kcal/mol.

With GAGTGCGAAAGCAAGCTC ((((((....)))..))), the Tm in data set [1] came to 43.6 °C. Moreover, the folding enthalpy in data set [2] is -14.2 kcal/mol.

Consider GCCGTGCGAAAGCCGGGC (((..((....))..))), for which the Tm in data set [1] came out at 65.3 °C. Besides, in data set [2], the folding enthalpy is -15.1 kcal/mol.

Consider GATCTACTTCTAGATC ((((((....)))))), for which, in data set [1], the Tm is 38.7 °C. The folding enthalpy in data set [2] is -33.5 kcal/mol.

As to GTGATTCGAAAGAACAC (((.(((....)))))), the Tm in data set [1] came out at 40.9 °C. Besides, the folding enthalpy in data set [2] was -24.8 kcal/mol.

For GGGCAAGGAAACCTGCCC (((((.(....).))))), the Tm in data set [1] turned out to be 57.5 °C. Further, the folding enthalpy in data set [2] is -37.7 kcal/mol.

On to GATCAAATTCTTGATC ((((((....)))))), for which, in data set [1], the Tm was 41.4 °C. For the same sequence, the folding enthalpy in data set [2] was -32.6 kcal/mol.

On to GAGCAGGGAAACCTGCCC (.(((((....))))).), for which the Tm in data set [1] is 42.1 °C. Besides, the folding enthalpy in data set [2] is -12.8 kcal/mol.

For the sequence GGAATGAAAATTCC (((((....))))), in data set [1], the Tm was 44.3 °C. For the same sequence, the folding enthalpy in data set [2] is -22.3 kcal/mol.
